Experimental data gathered from unrelated publications.
Compare with care: the assays were run in different laboratories.
Target: Homeodomain-interacting protein kinase 3 (HIPK3, Homo sapiens, UniProt Q9H422)

SMILES	observed	action	method	tested at	quantity	value
COc1cc2ncnc(Nc3ccc(Oc4ccccc4)cc3C)c2cc1OC	enzyme activity	inhibitor		1 µM	inhibition	3%
O=C(O)c1ccc2c(c1)nc(NCCc1cccc(F)c1)c1ccncc12	enzyme activity	inhibitor	radiometric	1 µM	remaining activity	8%
Nc1ncnc2occ(-c3ccc(NC(=O)Nc4cc(C(F)(F)F)ccc4F)cc3)c12	cell-free assay	inhibitor		20 µM	remaining signal	0.7%
CCc1ccccc1C(=O)Nc1n[nH]c2c(C)c(F)c(C3C(C#N)=C(C)N(C)C(C)=C3C#N)cc12	cell-free assay		competition with immobilised ligand	1 µM	remaining binding	100%
Cn1c(=O)n(-c2ccc(C(C)(C)C#N)cc2)c2c3cc(-c4cnc5ccccc5c4)ccc3ncc21	enzyme activity	inhibitor		10 µM	remaining activity	102%
O=C(NCc1ncc(C(F)(F)F)cc1Cl)c1ccc2c(c1)C1(CCS(=O)(=O)CC1)[C@H](C1CC1)N2S(=O)(=O)c1ccc(F)cc1	cell-free assay		competition with immobilised ligand	1 µM	remaining binding	82%
N#CCCc1ccc2c(c1)-c1[nH]c3ccc([N+](=O)[O-])cc3c1CC(=O)N2	cell-free assay			0.5 µM	remaining signal	104%
CN1CC(Oc2cnc(C#N)cc2-c2ccn3nc(NC(=O)C4CC4)cc3c2)C1	enzyme activity	inhibitor		1 µM	inhibition	-3%
COc1cccc(CCNc2nc3cc(C(=O)O)ccc3c3cncnc23)c1	enzyme activity	inhibitor	radiometric	1 µM	remaining activity	27%
Cc1ccc(Nc2nccc(N(C)c3ccc4c(C)n(C)nc4c3)n2)cc1S(N)(=O)=O	enzyme activity	inhibitor		10 µM	inhibition	20%
O=C(O)c1ccc2c(c1)nc(Nc1cccc(F)c1)c1ccncc12	enzyme activity	inhibitor	radiometric	1 µM	remaining activity	10%
COc1cc(Nc2cnc(C#N)c(O[C@H](C)CN(C)C)n2)ncc1-c1cnn(C)c1	enzyme activity	inhibitor	radiometric	10 µM	remaining activity	111%
COc1cc2ncnc(Nc3ccc(F)c(Cl)c3)c2cc1OCCCN1CCOCC1	cell-free assay			0.5 µM	remaining signal	103%
CCN(CC)CCNC(=O)c1c(C)[nH]c(/C=C2\C(=O)Nc3ccc(F)cc32)c1C	enzyme activity	inhibitor		10 µM	inhibition	82%
O=C(O)c1ccc2c(c1)nc(NCCc1cccc(Cl)c1)c1ccncc12	enzyme activity	inhibitor	radiometric	1 µM	remaining activity	29%
NS(=O)(=O)c1cc(NC(=O)Cc2ccccc2)ccc1Oc1cccc(Cl)c1	cell-free assay		competition with immobilised ligand	1 µM	remaining binding	84%
COc1cc(-c2cc(-c3ccc(N4CCNCC4)cc3)cnc2C)cc(OC)c1OC	enzyme activity	inhibitor		0.1 µM	inhibition	1%
CNC(=O)Nc1ccc2c(c1)[C@@]1(CC2)OC(=O)N(CC(=O)N(Cc2ccc(F)cc2)[C@@H](C)C(F)(F)F)C1=O	cell-free assay		competition with immobilised ligand	1 µM	remaining binding	90%
O=C1Nc2ccc(Cl)cc2C1=Cc1cc(Cl)c(O)c(Cl)c1	cell-free assay			0.5 µM	remaining signal	91.5%
O=C(O)c1ccc2c(c1)nc(Nc1ccc3ccccc3c1)c1ncncc12	enzyme activity	inhibitor	radiometric	1 µM	remaining activity	3%
Cc1ccc(NC(=O)c2ccc(C)c(C(F)(F)F)c2)cc1C#Cc1nn(C2CCC(O)CC2)c2ncnc(N)c12 (stereo not drawn)	cell-free assay			10 µM	remaining signal	81%
CCCOc1ccc([C@H]2[C@H](C(=O)O)[C@@H](c3ccc4c(c3)OCO4)CN2CC(=O)Nc2c(CC)cccc2CC)cc1	cell-free assay		competition with immobilised ligand	1 µM	remaining binding	74%
FC(F)(F)Oc1cccc(-c2cnc3ccc(-c4ccncc4)nn23)c1	enzyme activity	inhibitor	radiometric	1 µM	activity vs control	44%
O=C(O)c1ccc2c(c1)nc(Nc1cccc(F)c1)c1ncncc12	enzyme activity	inhibitor	radiometric	1 µM	remaining activity	5%
Cc1c(C(=O)O)cc(-c2ccc(C3CCNCC3)cc2)c2ccc(-c3ccc(C(F)(F)F)cc3)cc12	binding		competition with immobilised ligand	1 µM	remaining binding	100%
N#Cc1cccc(Nc2nc3cc(C(=O)O)ccc3c3cncnc23)c1	enzyme activity	inhibitor	radiometric	1 µM	remaining activity	8%
COc1cccc(CNC(=O)c2nc3scc(COCc4ccc(C(=O)O)cc4)c3c(=O)[nH]2)c1	cell-free assay		competition with immobilised ligand	1 µM	remaining binding	73.7%
COc1cc2nccc(Oc3ccc(NC(=O)c4c5n(n(-c6ccc(F)cc6)c4=O)CCCC5)cc3)c2cc1OC	enzyme activity	inhibitor		0.1 µM	inhibition	-8%
O=C(O)c1ccc2c(c1)nc(NCCc1cccc(F)c1)c1ncncc12	enzyme activity	inhibitor	radiometric	1 µM	remaining activity	27%
COc1ccc2c(O[C@@H]3C[C@H]4C(=O)N[C@]5(C(=O)O)CC5/C=C\CCCCC[C@H](NC(=O)OC5CCCC5)C(=O)N4C3)cc(-c3csc(NC(=O)C(C)C)n3)nc2c1C (stereo partly drawn)	cell-free assay		competition with immobilised ligand	1 µM	remaining binding	83%
